Source: PubChem
CRFBP-R2 agonist: agonists of CRF-BP/CRF-R2 complex, primary screen, cell-based, HEK293, calcium dye fluorescence, uHTS; activation, % at 13.2 µM; hit rate 0.46% among 350,000; CRF-binding protein / CRF receptor 2 complex (human); calcium dye fluorescence (FLIPR); percent of saturating CRF peptide response;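 active = activation of at least 50%, plus an integration ratio under a set limit after plate pattern correction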
CRFR2-BP antag: antagonists of CRF-BP/CRF-R2 complex, primary screen, cell-based, HEK293, calcium dye fluorescence, uHTS | CRF-induced calcium fluorescence | inhibition, % at 11.8 µM | hit rate 0.59% among 350,000 | AID 588475, 2011;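 active = inhibition of the ligand-induced calcium signal above about 50% at the single tested concentration, limit read from the data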
TAAR1 ag: human TAAR1 agonists, primary screen, Fluo-8 calcium fluorescence, CHO RD-HGA16 cells; Trace amine-associated receptor 1 (Homo sapiens), Q96RJ0; vehicle wells 0%, saturating PEA agonist 100%; activation, % at 3 µM; hit rate 0.99% among 360,000; AID 624467, 2012;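 active = activation above the mean activation of all test compounds in the run plus 3 SD, cut at about 38% in these data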
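Test system: RD-HGA16 (CHO) cells co-expressing Gα16 and hTAAR1 | Doses: Single dose, 3 µM | Schedule: 17-24 h seeding, 75 min 37 °C dye, 30 min RT | Evaluation: % activation from peak over basal fluorescence ratio, DMSO-to-PEA scaled | Technique: Kinetic Fluo-8 calcium fluorescence | Benchmarks: Low control DMSO, high control PEA (EC100)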
ANO1 block: TMEM16A chloride channel inhibitors, primary screen, cell-based, HTS | Anoctamin-1 (Mus musculus), Q8BHY3 | AID 588511, 2011 | hit rate 1.2% among 310,000 | HEK293 TMEM16A/YFP iodide influx fluorescence, ionomycin | normalized B-score (activity score, 25-100; higher = stronger inhibition) at 10 µM;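 active = ratio plate-corrected score three or more library SD toward inhibition, starting fluorescence score within five deviations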;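 note: score derived from kinetic fluorescence span divided by baseline fluorescence per well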
Target sequence (Q8BHY3 whole entry, looked up): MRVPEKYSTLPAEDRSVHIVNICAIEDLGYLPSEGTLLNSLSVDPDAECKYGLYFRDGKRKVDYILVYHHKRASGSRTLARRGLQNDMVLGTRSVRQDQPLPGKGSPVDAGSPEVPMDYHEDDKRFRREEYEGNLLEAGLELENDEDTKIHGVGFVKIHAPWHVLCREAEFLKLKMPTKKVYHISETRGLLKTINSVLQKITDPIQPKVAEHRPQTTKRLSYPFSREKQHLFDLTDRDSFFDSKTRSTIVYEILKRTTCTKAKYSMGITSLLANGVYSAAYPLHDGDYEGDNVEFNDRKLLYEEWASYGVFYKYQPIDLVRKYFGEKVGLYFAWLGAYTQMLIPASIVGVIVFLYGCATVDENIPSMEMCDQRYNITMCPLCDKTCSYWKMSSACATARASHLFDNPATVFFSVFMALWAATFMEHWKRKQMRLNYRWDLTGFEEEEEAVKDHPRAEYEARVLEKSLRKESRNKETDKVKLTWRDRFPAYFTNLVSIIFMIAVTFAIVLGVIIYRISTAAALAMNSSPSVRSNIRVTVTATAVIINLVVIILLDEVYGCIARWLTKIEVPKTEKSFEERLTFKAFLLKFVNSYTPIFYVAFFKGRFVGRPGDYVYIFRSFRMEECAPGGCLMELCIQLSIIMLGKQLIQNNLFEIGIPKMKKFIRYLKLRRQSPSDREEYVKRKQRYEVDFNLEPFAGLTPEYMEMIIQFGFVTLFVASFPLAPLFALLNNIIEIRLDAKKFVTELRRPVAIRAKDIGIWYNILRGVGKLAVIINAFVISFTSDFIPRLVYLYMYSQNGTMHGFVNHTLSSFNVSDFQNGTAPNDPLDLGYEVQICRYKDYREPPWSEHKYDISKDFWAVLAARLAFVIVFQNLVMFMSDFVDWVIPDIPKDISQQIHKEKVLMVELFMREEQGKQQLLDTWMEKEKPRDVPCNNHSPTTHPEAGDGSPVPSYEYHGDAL
ANO1 activ: TMEM16A chloride channel activators or potentiators, primary screen, cell-based, HTS. Anoctamin-1 (Mus musculus), Q8BHY3. HEK293 TMEM16A/YFP-H148Q/I152L, iodide quench fluorescence; hits give low values. B-score at 10 µM. hit rate 0.3% among 340,000. AID 623877, 2012;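 active = fluorescence-ratio B-score plate-corrected deviation score at least 3 library SD below zero, with starting fluorescence score within 5 deviations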;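 note: channel opened by trigger with iodide after compound preincubation; score built on the fluorescence ratio of max minus min over baseline; more negative score means more quench and so TMEM16A activation or potentiation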
TAAR1 antagonist: human TAAR1 antagonists, primary screen, Fluo-8 calcium fluorescence, CHO RD-HGA16 cells. AID 624466, 2012. inhibition, % at 3 µM. hit rate 1.5% among 360,000. antagonist;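 active = inhibition above a per-plate cutoff, the mean inhibition of test compounds on that plate plus 3 SD, cut at about 49% in these data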
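Test system: RD-HGA16 CHO cells with stable hTAAR1 and Gα16 / Probe or stimulus: EC80 β-phenethylamine stimulus / Times: seeding 17-24 h prior, 75-min 37 °C, 30-min RT dye loading / Detection: Fluo-8 calcium-sensitive fluorescence / Read-out basis: % inhibition scaled between DMSO and EC80 PEA controls / Repeats: singlicate, one well per test compound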
Of the large screens only hits and unclear results are named; the others gave an inactive call; ! = not confirmed by another sample. In the library only some 3.9% were active in any assay of this set; here they are far more common.

Cc1cccc(Nc2nc(N)nc(N)c2N=O)c1	TAAR1 ag 45.5 (no result: ANO1 block)
CC1(C)OC(C(O)(c2ccccc2)c2ccccc2)[C@@H](C(O)(c2ccccc2)c2ccccc2)O1 (stereo not given in full)	none
CCN1/C(=C/c2ccc3cc(C)cc(C)c3[n+]2CC)Sc2cc(C)ccc21	CRFBP-R2 agonist 182 (no result: ANO1 block)
Clc1ccc(-c2nnc(SCc3nc(-c4ccccc4)no3)o2)cc1	ANO1 activ -4.7
Cc1ccc(S(=O)(=O)N(Cc2ccccc2)c2ccccc2C(=O)NCc2ccco2)cc1	CRFR2-BP antag 71
CC1=CC(=C(C#N)c2nc3ccccc3s2)C=C(C)N1CC1CCCO1 (stereo not given)	CRFBP-R2 agonist 64
N#CC(C#N)=Cc1c(N2CCN(c3ccccc3)CC2)nc2ccccn2c1=O	none
O=C(Oc1ccccc1Cl)C1CCN(C(=O)c2ccc(F)cc2)CC1	none
N#Cc1c(-c2cccs2)nc(SCc2ccc(Cl)cc2)[nH]c1=O	CRFR2-BP antag 55 (no result: ANO1 block)
COCCOC(=O)c1c(C)n(C)c2ccc(OC(=O)c3ccco3)cc12	none
CC(C)(C)C(=O)Cn1c(=N)n(Cc2ccccc2)c2ccccc21	none
Cc1cccc(-c2noc(C(C)NC(=O)c3ccco3)n2)c1 (stereo not given)	CRFR2-BP antag 108
COc1ccc(SC[C@H](C)CN2CC[C@H](C(C)(C)C)CCC2=O)cc1	none (no result: ANO1 block)
C[C@H](CO)N1C[C@H](C)[C@@H](CN(C)S(=O)(=O)c2cccc(F)c2)Oc2ncc(Br)cc2C1=O	none (no result: ANO1 block, ANO1 activ)
O=C(NCCO)C(=O)NCC1OCCCN1S(=O)(=O)c1ccc2c(c1)OCCO2 (stereo not given)	none
Cc1ccc(S(=O)(=O)N2CCC(=O)N(C(COCc3ccc(Cl)cc3)Cc3ccccc3)CC2)cc1 (stereo not given)	ANO1 activ -25
NCC12CC3CC(C1)CC(c1ccc(Br)cc1)(C3)C2	TAAR1 ag 42
COc1ccc(S(=O)(=O)N(C)C[C@H]2Oc3ncc(C#CC4(O)CCCC4)cc3C(=O)N([C@@H](C)CO)C[C@@H]2C)cc1	none (no result: ANO1 block, ANO1 activ)
CCCN(CC(=O)Nc1ccccc1C)C(=O)C1CCN(S(=O)(=O)c2cccc(C(F)(F)F)c2)CC1	none
CN(C)S(=O)(=O)c1ccc(Cl)c(NC(=O)COC(=O)c2cc(-c3ccccc3)nc3ccccc23)c1	TAAR1 antagonist 52
CCOc1ccc(/C=N/NC(=O)c2nnn(-c3nonc3N)c2COc2ccc(F)cc2)cc1	ANO1 activ -5.79
COc1ccc([C@H]2CC(=O)C=C(c3ccc(F)cc3OCc3ccccc3)C2)cc1	TAAR1 antagonist 52 (no result: ANO1 block)
COc1ccc(/C=N/Nc2cn[nH]c(=O)c2Cl)cc1	TAAR1 ag 41
CCCSc1ccc([C@H]2N[C@@](C)(C(=O)OC)[C@H]3C(=O)N(C)C(=O)[C@@H]23)cc1	none
COc1ccc(-c2csc(/C(C#N)=C\c3ccc(O)c([N+](=O)[O-])c3)n2)cc1OC	ANO1 block 100
CC(=O)N/C(=C\c1ccccc1)C(=O)OC(C)C(=O)c1ccccc1 (stereo not given)	none
O=C(c1ccc(=O)[nH]c1)N1CCN(S(=O)(=O)c2ccc(Cl)cc2)CC1	none
O=C(Nc1nccs1)c1cn(-c2ccccc2)nc1-c1ccncc1	TAAR1 ag 38
O=C(c1cccc(S(=O)(=O)N2CCN(c3ccccc3)CC2)c1)N1CCCC(C(F)(F)F)C1 (stereo not given)	ANO1 block 25
CCCCCc1nc2sc3c(c2c(=O)n1NC(=O)c1ccc([N+](=O)[O-])cc1)CC(C)(C)OC3	ANO1 block 25
Cn1c(N)c(C(=O)COc2ccc(C#N)cc2)c(=O)n(C)c1=O	ANO1 activ -9.08
COCCSc1nnc(NC(=O)COC)s1	none
Cc1ccc(N(C(=O)c2nsc(Cl)c2Cl)C(C(=O)NC2CCCC2)c2ccc(O)cc2)cc1C (stereo not given)	CRFR2-BP antag 87.8
O=C(CCc1nc(-c2cccs2)no1)Nc1cnc2ccccc2c1	TAAR1 ag 42.0
CN(CC(=O)Nc1ccc(F)cc1)C(=O)CSc1ccc2c(c1)OCCO2	none (no result: ANO1 block)
CC(=O)n1cc([C@@H]2C=C(C(=O)O)O[C@H](OCc3ccc(CO)cc3)C2)c2ccccc21	none
Cc1[nH]c2ccccc2c1-c1csc(NC(=O)CSCCO)n1	none
COCCn1c(SC(C)C(=O)NCC2CCCO2)nc2sc3c(c2c1=O)CCC3 (stereo not given)	none
COc1ccc(-c2nn(-c3ccccc3)cc2/C=N/NC(N)=S)cc1OC	none
NC(=O)C1CCCN(C(=O)c2ccc(NC(=O)c3cccs3)cc2)C1 (stereo not given)	none (no result: ANO1 block)
CC(C)Cn1c(N)c(C(=O)COC(=O)c2ccc(F)cc2)c(=O)n(C)c1=O	none
O=C(CON=C1c2ccccc2-c2ccccc21)NC12CC3CC(CC(C3)C1)C2	none
O=c1[nH][nH]cc1C=Nc1ccc(Cl)cc1	CRFR2-BP antag 72
COc1cc(/C=N/NC(=S)NC(C)C)ccc1OCC(=O)Nc1c(C)cc(C)cc1C	TAAR1 antagonist 49.8
Cc1cnc(C(=O)OCC(=O)N(Cc2ccccc2)C(C)(C)C)cn1	none (no result: ANO1 block)
COc1ccccc1NC(=O)CN1C(=O)CCS(=O)(=O)c2ccccc21	CRFR2-BP antag 84.5
CCOC(=O)C1=C(COC(=O)C(CC)Oc2ccccc2)NC(=O)NC1C (stereo not given)	none
O=C(CCN1C(=O)/C(=C\c2ccccc2)SC1=S)NNC(=O)c1ccccc1O	none
CCOC(=O)c1oc2ccccc2c1NC(=O)c1cccc(OC)c1	none
COc1ccc(NC(=O)C2CCN(S(=O)(=O)c3ccc4c(c3)NC(=O)C(C)S4)CC2)cc1 (stereo not given)	none
Cc1c(CN2CCC(n3nccc3NC(=O)C3CCOC3)CC2)[nH]c2ccccc12 (stereo not given)	none
COc1ccc(-c2csc(=NCCO)n2-c2ccccc2)cc1	ANO1 block 25
COc1ccc(C(CNC(=O)c2ccc(-c3ccccc3Cl)o2)N2CCCC2)cc1 (stereo not given)	TAAR1 ag 42 (no result: ANO1 block, ANO1 activ)
COc1ccc(C(=O)NNC(=O)CSc2nnc(COc3ccc4ccccc4c3)n2C)cc1	TAAR1 ag 44
O=c1c2ccc(Cl)cc2nc(-c2ccc([N+](=O)[O-])cc2)n1O	CRFBP-R2 agonist 59
Cc1onc(-c2c(F)cccc2Cl)c1C(=O)N1CCN(c2ncc(Br)cn2)CC1	CRFR2-BP antag 73.8
Clc1ccc(CSCCc2ccncc2)cc1	none
Cc1ccc(SCc2ccc(C(=O)Nc3ccccc3Br)cc2)cc1	CRFBP-R2 agonist 74
O=c1c2[nH]cnc2n(-c2cccc(Br)c2)c(=O)n1Cc1ccccc1	none (no result: ANO1 activ)
COc1ccc2c(ccn2S(=O)(=O)c2ccccc2)c1	none
S=C(Nc1ccc2c(c1)OCO2)Nc1ccccc1Cl	CRFR2-BP antag 76
